In the library only some 3.2% were active in any assay of this set; here they are far more common.
AF4-AF9 inh = MLL-AF4/AF9 protein interaction inhibition; AlphaScreen, biotin-AF4 peptide binding to FLAG-AF9; inhibition, % at 10 µM; 350,000 tested, 0.47% active; AID 651704;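 active means every replicate reaching a set inhibition limit, whatever the replicate mean, cut at about 25% in these data; inconclusive means mean inhibition reaches that limit but some replicates miss it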;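 further: 0% = plate neutral control median and 100% = total signal loss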
Target sequence (P42568 whole entry, looked up): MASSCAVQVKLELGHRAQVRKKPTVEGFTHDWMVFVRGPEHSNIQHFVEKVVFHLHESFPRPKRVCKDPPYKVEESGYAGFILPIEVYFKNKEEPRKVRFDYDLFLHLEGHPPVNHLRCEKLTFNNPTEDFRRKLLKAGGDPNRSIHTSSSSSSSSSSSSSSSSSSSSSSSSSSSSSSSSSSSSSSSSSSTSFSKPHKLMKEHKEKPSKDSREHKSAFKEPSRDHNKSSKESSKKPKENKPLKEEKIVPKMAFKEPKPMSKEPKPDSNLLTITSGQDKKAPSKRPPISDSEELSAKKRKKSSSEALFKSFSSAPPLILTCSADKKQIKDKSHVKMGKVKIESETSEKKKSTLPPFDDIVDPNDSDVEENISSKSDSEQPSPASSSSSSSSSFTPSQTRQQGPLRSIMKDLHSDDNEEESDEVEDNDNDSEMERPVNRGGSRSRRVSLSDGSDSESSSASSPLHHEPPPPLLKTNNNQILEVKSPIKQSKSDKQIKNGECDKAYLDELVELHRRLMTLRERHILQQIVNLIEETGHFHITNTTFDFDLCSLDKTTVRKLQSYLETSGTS
S100A4 inh HTS = blocks human S100A4 binding to myosin IIA peptide; inhibition, % at 10.7 µM; S100A4/TAMRA-MyoIIA peptide fluorescence polarization; P26447; 360,000 tested, 0.14% active;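 active means mean inhibition of at least 70% across replicates, with every replicate also reaching that level; inconclusive means mean inhibition reaches 70% but some replicates fall short; inactive means mean inhibition below 70%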
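Material: human S100A4 monomer with TAMRA-labelled myosin IIA peptide; buffer or medium: HEPES pH 7.2 with CaCl2, KCl, NaCl, DTT, Triton; compound dosing: one concentration per compound; schedule: 5 min incubation before reading; benchmarks: neutral control DMSO, positive control TFP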
Cneo AK release = causes C. neoformans cell lysis; adenylate kinase release luminescence, 4 h; normalised: neutral wells 0, clomiphene wells 100; lysis activity, % at 15 µM; 360,000 tested, 0.2% active;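 active means mean lysis activity across replicates of at least 80%, whatever share of replicates individually reach that level; inactive means mean lysis activity below 80%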
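Test system: log-phase Cryptococcus neoformans yeast cells. Input: 5 × 10^6 yeast cells/mL. Medium: fresh YPD growth medium. Doses: single dose. Incubation: static 4 h at 37 °C with compound, 1 h detection. Measured by: luminescent adenylate kinase detection reagent. Read-out: signal increase indicating cell lysis. Benchmarks: Clomiphene.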
Ecoli rRNA inh = inhibitors of bacterial rRNA selective over humanized ribosomes; 350,000 tested, 1.6% active; GFP signal change (wild-type ribosome), % (no concentration beside the values); E. coli WT GFP vs humanized-ribosome RFP mutants, fluorescence, 24 h; active compounds read low; DMSO median 0, no signal -100;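 active means significant combined selectivity score with lowered wild-type GFP, culture density cut under 30%, mutant RFP and density less affected; inactive means any of these conditions unmet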
PfHsp90 yeast 2 = reduces growth (ATP signal) of yeast expressing P. falciparum Hsp90 | inhibition, % at 9.4 µM | S. cerevisiae expressing PfHsp90, BacTiter-Glo ATP, 48 h; yeast lacking PDR1 and PDR3 efflux regulators | AID 504621 | 310,000 tested, 0.32% active;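 active means every replicate shows inhibition above about 80%, whatever the replicate mean, limit read from the data; inconclusive means mean inhibition reaches the set limit but some replicate falls short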;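 further: 0% = DMSO neutral controls and 100% = 20 µM radicicol positive controls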
DENV2 CPE = DENV2-induced cell death inhibition; CPE inhibition, % at 9.99 µM; 350,000 tested, 1.7% active; DENV2-infected cells, cytopathic effect rescue, plate reader; in the data active means CPE inhibition above about 20%, passing the limit was not always enough; inconclusive means no clear call, values can overlap the other calls; tested in BHK-21 cells;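 further: 0% = median of neutral control wells and 100% = median of positive control wells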
* = called active by the depositor; ? = inconclusive; nt = no result given; ! = a repeat was not active.

SMILES	AF4-AF9 inh	S100A4 inh HTS	Cneo AK release	Ecoli rRNA inh	PfHsp90 yeast 2	DENV2 CPE
Nc1[nH]c(C(=O)c2ccccc2)c(-c2ccccc2Cl)c1C(=O)c1ccccc1	0.1	5.3	nt	-27.4*	nt	7.2
COc1ccc(-c2cc(C(=O)N3CCCC3)no2)cc1OC	0.0	1.7	0.7	-3.9	-30.7	1.2
COCC(=O)N1[C@H](C#N)[C@@H](c2ccc(C#Cc3ccccc3F)cc2)[C@H]1CO	-1.2	-5.3	-0.3	3.5	nt	-12.3
Cc1ccc(Cn2cc(CN3CC(N4CCN(Cc5cccc(C)c5)CC4)CS3(=O)=O)nn2)cc1 (configuration not stated)	0.8	-6.2	nt	-13.2	nt	1.0
COc1cccc(C(=O)CSc2nnc(COc3cccc4cccnc34)o2)c1	4.3	-2.8	0.5	-35.0*	-4.0	0.8
CC(C)C(=O)Nc1nnc(S(=O)(=O)N2CCCc3ccccc32)s1	4.2	-1.0	1.9	-1.7	-41.6	-1.9
Cc1nccn1CC(O)COc1ccc(Cl)cc1Cl (configuration not stated)	4.5	-2.4	0.2	3.2	-5.1	31.1*
C=C[C@@H](OC)[C@H](OC(=O)Nc1ccc(SC)cc1)c1ccc(OCCO)cc1	-0.9	0.5	-5.8	nt	nt	20.8*
C#CCOCCOCCOCCNc1nc(N2CCN(C(=O)C([C@@H](C)O)n3cc([C@@H](N)CCCCN)nn3)CC2)nc(N2CCN(C(=O)[C@H](CCC(=O)O)n3cc([C@@H](N)CCCCN)nn3)CC2)n1 (some centres not stated)	17.4	0.4	0.2	8.5	-10.5	-9.8
C[C@H](CO)N1C[C@H](C)[C@@H](CN(C)S(=O)(=O)c2ccc(Cl)cc2)Oc2c(NC(=O)NC3CCCCC3)cccc2C1=O	1.2	8.3	5.2	-5.6	nt	20.7*
CC(C)NC(=O)Nc1cccc2c1O[C@@H](CN(C)C(=O)Nc1cccc3ccccc13)[C@@H](C)CN([C@@H](C)CO)C2=O	1.8	14.0	5.3	0.5	nt	?
Fc1ccc(-c2cn(-c3ccccc3)c3[n+]2CCS3)cc1	nt	5.4	-0.7	11.6	1.9	-6.6
C[C@@H]1CN([C@@H](C)CO)C(=O)c2cc(Br)cnc2O[C@@H]1CN(C)S(C)(=O)=O	1.1	11.0	-0.4	8.3	nt	32.3*!
C[C@@H]1CN([C@H](C)CO)C(=O)c2cc(N(C)C)ccc2O[C@@H]1CN(C)Cc1ccc(Oc2ccccc2)cc1	51.5*	22.5	9.1	-53.5	nt	-6.4
COc1ccc(/C=N/Nc2nc3ccccc3[nH]2)c(OC)c1OC	8.4	-2.1	nt	-27.4*	-36.7	-1.1
O=C(NNc1c(F)c(F)cc(F)c1F)C1CCN(S(=O)(=O)c2ccccc2F)CC1	-1.2	-8.8	1.0	6.4	-32.4	42.9*
Cc1noc(C)c1S(=O)(=O)Nc1ccc2c(c1)C(=O)N([C@@H](C)CO)C[C@@H](C)[C@@H](CN(C)S(=O)(=O)c1ccc(Cl)cc1)OCCCC[C@H](C)O2	3.8	-29.1	-2.1	0.9	nt	-1.2
O=C(C[C@H]1CC[C@H](NC(=O)Nc2ccc(C(F)(F)F)cc2)[C@@H](CO)O1)NCc1ccccn1	0.4	1.4	0.9	-2.5	nt	?
CO[C@H]1CN(C)C(=O)c2ccc(NC(=O)C3CC3)cc2OC[C@H](C)N(C(=O)c2ccccc2)C[C@H]1C	1.4	-1.2	9.3	-0.7	nt	0.1
CO[C@H]1CN(C)C(=O)c2cc(NC(=O)Nc3ccccc3)ccc2OC[C@H](C)N(C(C)=O)C[C@H]1C	4.1	-5.9	-4.5	-1.8	nt	65.5*
N=C1/C(=C/c2ccc(-c3cccc(C(=O)O)c3)o2)C(=O)N=C2SC=C(c3ccccc3)N12	1.0	-8.6	nt	-20.7*	-6.3	-3.5
O=S(=O)(NC1CCN(Cc2ccc(OCCO)cc2)CC1)c1cc(C(F)(F)F)ccc1Cl	12.3	11.4	-9.0	nt	nt	28.9*
Cc1noc(C)c1S(=O)(=O)Nc1ccc2c(c1)CC(=O)N([C@@H](C)CO)C[C@H](C)[C@H](CN(C)S(=O)(=O)c1cn(C)cn1)O2	-2.5	5.2	-3.2	2.1	nt	2.5
Cc1[nH]n(-c2ccccc2)c(=O)c1C(=O)c1ccccc1	-0.3	-1.8	-0.1	-28.9	11.1	7.7
CCCC#Cc1ccc([C@@H]2[C@@H](CO)N3CCCCN(CC4CCOCC4)C[C@@H]23)cc1	4.8	-6.3	0.2	4.2	nt	?

Compound activity (PubChem BioAssay)
